Measurements taken from ChEMBL document CHEMBL1938293, “Molecular drug-organiser: synthesis, characterization and biological evaluation of penicillin V and/or nalidixic acid calixarene-based podands” (2011).
Activity calls are given as the source filed them. No cut-off for these calls is given here.

Experiments:
Enterococcus faecalis [1] = experiment: Antibacterial activity against Enterococcus faecalis ATCC 29212 at 2.53 mg/mL after 24 hrs by disk diffusion assay; assay type: functional, organism-based
How it was run: (§1)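 Disk diffusion on Mueller–Hinton agar per CLSI recommendations. Sterile 6 mm cellulose disks were impregnated with 20 μL of the DMSO solution at the stated concentration. Plates were incubated at 37 °C and growth-inhibition zone diameters were read at 24 h. Disks carrying DMSO alone served as solvent control.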

Staphylococcus aureus [2] = experiment: Antibacterial activity against Staphylococcus aureus ATCC 29213 at 5.8 mg/mL after 24 hrs by disk diffusion assay; assay type: functional, organism-based; how it was run: as §1
Escherichia coli [3] = experiment: Antibacterial activity against Escherichia coli ATCC 25922 at 2.53 mg/mL after 24 hrs by disk diffusion assay; assay type: functional, organism-based; how it was run: as §1
Enterococcus faecalis [4] = experiment: Antibacterial activity against Enterococcus faecalis ATCC 29212 at 5.8 mg/mL after 24 hrs by disk diffusion assay; assay type: functional, organism-based; how it was run: as §1
Staphylococcus aureus [5] = experiment: Antibacterial activity against Staphylococcus aureus ATCC 29213 at 2.53 mg/mL after 24 hrs by disk diffusion assay; assay type: functional, organism-based; how it was run: as §1
Pseudomonas aeruginosa [6] = experiment: Antibacterial activity against Pseudomonas aeruginosa ATCC 27853 at 2.53 mg/mL after 24 hrs by disk diffusion assay; assay type: functional, organism-based; how it was run: as §1
Staphylococcus aureus [7] = experiment: Antibacterial activity against Staphylococcus aureus ATCC 25923 at 2.53 mg/mL after 24 hrs by disk diffusion assay; assay type: functional, organism-based; how it was run: as §1
Escherichia coli [8] = experiment: Antibacterial activity against Escherichia coli ATCC 25922 at 5.8 mg/mL after 24 hrs by disk diffusion assay; assay type: functional, organism-based; how it was run: as §1
Staphylococcus aureus [9] = experiment: Antibacterial activity against Staphylococcus aureus ATCC 25923 at 5.8 mg/mL after 24 hrs by disk diffusion assay; assay type: functional, organism-based; how it was run: as §1
Enterococcus faecalis [10] = experiment: Antibacterial activity against Enterococcus faecalis ATCC 29212 at 10 mg/mL after 24 hrs by disk diffusion assay; assay type: functional, organism-based; how it was run: as §1
Staphylococcus aureus [11] = experiment: Antibacterial activity against Staphylococcus aureus ATCC 29213 at 10 mg/mL after 24 hrs by disk diffusion assay; assay type: functional, organism-based; how it was run: as §1
Staphylococcus aureus [12] = experiment: Antibacterial activity against Staphylococcus aureus ATCC 25923 at 10 mg/mL after 24 hrs by disk diffusion assay; assay type: functional; conditions: ATCC 25923, 24 h, read-out: DIZ; how it was run: as §1
Staphylococcus aureus [13] = experiment: Antibacterial activity against Staphylococcus aureus ATCC 25923 at 10 mg/mL 1 month old compound stored at 4 degree C after 24 hrs by disk diffusion assay; assay type: functional; conditions: ATCC 25923, 24 h, read-out: DIZ
How it was run: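 Disk diffusion on Mueller–Hinton agar per CLSI recommendations. The DMSO solution had been stored 1 month at 4 °C before use and was compared with a freshly prepared solution. Sterile 6 mm cellulose disks were impregnated with 20 μL. Plates were incubated at 37 °C and inhibition zone diameter was read at 24 h.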

Escherichia coli [14] = experiment: Antibacterial activity against Escherichia coli ATCC 25922 at 10 mg/mL after 24 hrs by disk diffusion assay; assay type: functional, organism-based; how it was run: as §1
Staphylococcus aureus [15] = experiment: Antibacterial activity against Staphylococcus aureus ATCC 25923 at 10 mg/mL freshly prepared compound after 24 hrs by disk diffusion assay; assay type: functional; how it was run: as §1
Staphylococcus aureus [16] = experiment: Antibacterial activity against Staphylococcus aureus ATCC 29213 at 1.88 mg/mL after 24 hrs by disk diffusion assay; assay type: functional, organism-based
How it was run: (§2)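 Disk diffusion on Mueller–Hinton agar, run per CLSI recommendations. Sterile 6 mm cellulose disks each carried 20 μL of a DMSO solution. Reference drugs were dosed to equal the maximum amount releasable from the calixarene podands. Disks with DMSO alone served as solvent controls. Plates were incubated at 37 °C, and growth-inhibition zone diameter (mm) was read at 24 h.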

Staphylococcus aureus [17] = experiment: Antibacterial activity against Staphylococcus aureus ATCC 25923 at 1.88 mg/mL after 24 hrs by disk diffusion assay; assay type: functional, organism-based; how it was run: as §2
Escherichia coli [18] = experiment: Antibacterial activity against Escherichia coli ATCC 25922 at 1.88 mg/mL after 24 hrs by disk diffusion assay; assay type: functional, organism-based; how it was run: as §2
Pseudomonas aeruginosa [19] = experiment: Antibacterial activity against Pseudomonas aeruginosa ATCC 27853 at 1.88 mg/mL after 24 hrs by disk diffusion assay; assay type: functional, organism-based; how it was run: as §2
Enterococcus faecalis [20] = experiment: Antibacterial activity against Enterococcus faecalis ATCC 29212 at 1.88 mg/mL after 24 hrs by disk diffusion assay; assay type: functional, organism-based; how it was run: as §2
Enterococcus faecalis [21] = experiment: Antibacterial activity against Enterococcus faecalis ATCC 29212 at 3.25 mg/mL after 24 hrs by disk diffusion assay; assay type: functional, organism-based; how it was run: as §1
Pseudomonas aeruginosa [22] = experiment: Antibacterial activity against Pseudomonas aeruginosa ATCC 27853 at 3.25 mg/mL after 24 hrs by disk diffusion assay; assay type: functional, organism-based; how it was run: as §1
Escherichia coli [23] = experiment: Antibacterial activity against Escherichia coli ATCC 25922 at 3.25 mg/mL after 24 hrs by disk diffusion assay; assay type: functional, organism-based; how it was run: as §1
Staphylococcus aureus [24] = experiment: Antibacterial activity against Staphylococcus aureus ATCC 29213 at 3.25 mg/mL after 24 hrs by disk diffusion assay; assay type: functional, organism-based; how it was run: as §1
Staphylococcus aureus [25] = experiment: Antibacterial activity against Staphylococcus aureus ATCC 25923 at 3.25 mg/mL after 24 hrs by disk diffusion assay; assay type: functional, organism-based; how it was run: as §1
Enterococcus faecalis [26] = experiment: Antibacterial activity against Enterococcus faecalis ATCC 29212 at 5 mg/mL after 24 hrs by disk diffusion assay; assay type: functional, organism-based; how it was run: as §1
Escherichia coli [27] = experiment: Antibacterial activity against Escherichia coli ATCC 25922 at 5 mg/mL after 24 hrs by disk diffusion assay; assay type: functional, organism-based; how it was run: as §1
Staphylococcus aureus [28] = experiment: Antibacterial activity against Staphylococcus aureus ATCC 29213 at 5 mg/mL after 24 hrs by disk diffusion assay; assay type: functional, organism-based; how it was run: as §1
Pseudomonas aeruginosa [29] = experiment: Antibacterial activity against Pseudomonas aeruginosa ATCC 27853 at 5 mg/mL after 24 hrs by disk diffusion assay; assay type: functional, organism-based; how it was run: as §1
Staphylococcus aureus [30] = experiment: Antibacterial activity against Staphylococcus aureus ATCC 25923 at 5 mg/mL after 24 hrs by disk diffusion assay; assay type: functional, organism-based; how it was run: as §1
Staphylococcus aureus [31] = experiment: Antibacterial activity against Staphylococcus aureus ATCC 25923 at 1.25 mg/mL after 24 hrs by disk diffusion assay; assay type: functional, organism-based; how it was run: as §1
Enterococcus faecalis [32] = experiment: Antibacterial activity against Enterococcus faecalis ATCC 29212 at 1.25 mg/mL after 24 hrs by disk diffusion assay; assay type: functional, organism-based; how it was run: as §1
Escherichia coli [33] = experiment: Antibacterial activity against Escherichia coli ATCC 25922 at 2.83 mg/mL after 24 hrs by disk diffusion assay; assay type: functional, organism-based; how it was run: as §1
Staphylococcus aureus [34] = experiment: Antibacterial activity against Staphylococcus aureus ATCC 25923 at 2.83 mg/mL after 24 hrs by disk diffusion assay; assay type: functional, organism-based; how it was run: as §1
Staphylococcus aureus [35] = experiment: Antibacterial activity against Staphylococcus aureus ATCC 29213 at 1.25 mg/mL after 24 hrs by disk diffusion assay; assay type: functional, organism-based; how it was run: as §1
Staphylococcus aureus [36] = experiment: Antibacterial activity against Staphylococcus aureus ATCC 29213 at 2.83 mg/mL after 24 hrs by disk diffusion assay; assay type: functional, organism-based; how it was run: as §1
Enterococcus faecalis [37] = experiment: Antibacterial activity against Enterococcus faecalis ATCC 29212 at 2.83 mg/mL after 24 hrs by disk diffusion assay; assay type: functional, organism-based; how it was run: as §1
Pseudomonas aeruginosa [38] = experiment: Antibacterial activity against Pseudomonas aeruginosa ATCC 27853 at 2.83 mg/mL after 24 hrs by disk diffusion assay; assay type: functional, organism-based; how it was run: as §1

CC(C)(C)c1cc2c(O)c(c1)Cc1cc(C(C)(C)C)cc(c1OCCCOC(=O)[C@@H]1N3C(=O)[C@@H](NC(=O)COc4ccccc4)[C@H]3SC1(C)C)Cc1cc(C(C)(C)C)cc(c1O)Cc1cc(C(C)(C)C)cc(c1OCCCOC(=O)[C@@H]1N3C(=O)[C@@H](NC(=O)COc4ccccc4)[C@H]3SC1(C)C)C2
Activity (Enterococcus faecalis [1]): inactive
Activity (Staphylococcus aureus [2]): inactive
Activity (Escherichia coli [3]): inactive
Activity (Enterococcus faecalis [4]): inactive
Activity (Staphylococcus aureus [5]): inactive
Activity (Pseudomonas aeruginosa [6]): inactive
Activity (Staphylococcus aureus [7]): inactive
Activity (Escherichia coli [8]): inactive
Activity (Staphylococcus aureus [9]): Active

CCn1cc(C(=O)OCCCOc2c3cc(C(C)(C)C)cc2Cc2cc(C(C)(C)C)cc(c2O)Cc2cc(C(C)(C)C)cc(c2OCCCOC(=O)[C@@H]2N4C(=O)[C@@H](NC(=O)COc5ccccc5)[C@H]4SC2(C)C)Cc2cc(C(C)(C)C)cc(c2O)C3)c(=O)c2ccc(C)nc21
Activity (Enterococcus faecalis [10]): inactive
Activity (Staphylococcus aureus [11]): inactive
zone of inhibition at 10000 µg/mL (Staphylococcus aureus [12]): 31.5 mm
zone of inhibition at 10000 µg/mL (Staphylococcus aureus [13]): 35 mm
Activity (Escherichia coli [14]): inactive
diameter of the inhibition zone (DIZ) (Staphylococcus aureus [15]): 30 mm

CCn1cc(C(=O)O)c(=O)c2ccc(C)nc21
Activity (Staphylococcus aureus [16]): Active
Activity (Staphylococcus aureus [17]): Active
Activity (Escherichia coli [18]): Active
Activity (Pseudomonas aeruginosa [19]): inactive
Activity (Enterococcus faecalis [20]): inactive

CC(C)(C)c1cc2c(O)c(c1)Cc1cc(C(C)(C)C)cc(c1OCCCO)Cc1cc(C(C)(C)C)cc(c1O)Cc1cc(C(C)(C)C)cc(c1OCCCO)C2
Activity (Enterococcus faecalis [21]): inactive
Activity (Pseudomonas aeruginosa [22]): inactive
Activity (Escherichia coli [23]): inactive
Activity (Staphylococcus aureus [24]): inactive
Activity (Staphylococcus aureus [25]): inactive

CCn1cc(C(=O)OCCCOc2c3cc(C(C)(C)C)cc2Cc2cc(C(C)(C)C)cc(c2O)Cc2cc(C(C)(C)C)cc(c2OCCCOC(=O)c2cn(CC)c4nc(C)ccc4c2=O)Cc2cc(C(C)(C)C)cc(c2O)C3)c(=O)c2ccc(C)nc21
Activity (Enterococcus faecalis [26]): inactive
Activity (Escherichia coli [27]): inactive
Activity (Staphylococcus aureus [28]): inactive
Activity (Pseudomonas aeruginosa [29]): inactive
Activity (Staphylococcus aureus [30]): inactive

CC1(C)S[C@@H]2[C@H](NC(=O)COc3ccccc3)C(=O)N2[C@H]1C(=O)O
Activity (Staphylococcus aureus [31]): Active
Activity (Enterococcus faecalis [32]): Active
Activity (Escherichia coli [33]): inactive
Activity (Staphylococcus aureus [34]): Active
Activity (Staphylococcus aureus [35]): Active
Activity (Staphylococcus aureus [36]): Active
Activity (Enterococcus faecalis [37]): inactive
Activity (Pseudomonas aeruginosa [38]): inactive
